Source: ChEMBL document CHEMBL1156003, “A strategy of employing aminoheterocycles as amide mimics to identify novel, potent and bioavailable soluble epoxide hydrolase inhibitors” (Bioorg Med Chem Lett, 2009)

How the values were obtained:
[1] = target: T1, Bifunctional epoxide hydrolase 2 (Homo sapiens, UniProt P34913); experiment: Inhibition of human sEH
T1 sequence (P34913 whole entry): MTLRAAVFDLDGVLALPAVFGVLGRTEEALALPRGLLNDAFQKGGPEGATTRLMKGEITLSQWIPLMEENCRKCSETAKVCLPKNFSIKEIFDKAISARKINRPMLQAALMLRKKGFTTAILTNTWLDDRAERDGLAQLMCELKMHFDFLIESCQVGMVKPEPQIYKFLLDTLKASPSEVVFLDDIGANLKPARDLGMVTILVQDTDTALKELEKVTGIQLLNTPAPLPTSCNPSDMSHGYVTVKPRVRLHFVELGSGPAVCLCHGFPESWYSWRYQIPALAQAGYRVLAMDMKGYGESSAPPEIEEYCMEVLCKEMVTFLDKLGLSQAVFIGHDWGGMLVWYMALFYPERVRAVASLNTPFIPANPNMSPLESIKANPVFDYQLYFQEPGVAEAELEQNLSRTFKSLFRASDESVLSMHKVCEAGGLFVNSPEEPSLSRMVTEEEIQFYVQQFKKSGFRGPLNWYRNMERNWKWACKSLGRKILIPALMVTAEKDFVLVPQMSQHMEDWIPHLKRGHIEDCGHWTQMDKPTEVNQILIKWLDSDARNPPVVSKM
Method in brief: (§1)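 Human and rat sEH enzyme inhibition; values from one or two experiments, each in triplicate, within 20% deviation on repeat.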

[2] = target: T2, Bifunctional epoxide hydrolase 2 (Rattus norvegicus, UniProt P80299); experiment: Inhibition of rat sEH; method in brief: as §1
T2 sequence (P80299 whole entry): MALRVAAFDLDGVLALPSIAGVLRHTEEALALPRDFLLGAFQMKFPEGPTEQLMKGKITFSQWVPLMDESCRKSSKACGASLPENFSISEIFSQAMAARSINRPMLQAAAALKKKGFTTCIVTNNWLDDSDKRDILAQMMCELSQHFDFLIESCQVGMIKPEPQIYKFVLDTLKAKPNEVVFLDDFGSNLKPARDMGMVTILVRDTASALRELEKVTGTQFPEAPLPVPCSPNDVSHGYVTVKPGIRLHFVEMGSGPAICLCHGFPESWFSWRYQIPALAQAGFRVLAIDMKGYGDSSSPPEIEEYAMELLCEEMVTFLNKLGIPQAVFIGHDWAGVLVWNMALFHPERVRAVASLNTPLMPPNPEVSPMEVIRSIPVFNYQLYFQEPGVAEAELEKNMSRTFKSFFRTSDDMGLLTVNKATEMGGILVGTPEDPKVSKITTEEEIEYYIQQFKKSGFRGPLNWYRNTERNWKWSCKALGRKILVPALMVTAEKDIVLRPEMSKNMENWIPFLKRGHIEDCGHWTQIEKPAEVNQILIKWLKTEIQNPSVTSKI

Plasma [3] = experiment: Fraction unbound in human plasma at 0.2 to 25 uM; type: ADME, cell-free; settings: in the assay text read “0.5 to 25 uM” for “0.2 to 25 uM”
Method in brief: (§2)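 Free fraction measured with radiolabeled compound in human and rat plasma, compound at 0.5–25 μM.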

[4] = Half life at steady state in rat at 1 mg/kg, iv and 2 mg/kg, po; type: ADME, organism-based; settings: in vivo
Method in brief: (§3)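 Rat PK: dosed at 1 mg/mL in ethanol/PEG/water (20:40:40); IV 1 mg/kg (n = 2), PO 2 mg/kg (n = 3). Blood levels measured by LC/MS/MS after acetonitrile protein precipitation.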

[5] = Oral bioavailability in rat at 2 mg/kg; type: ADME, organism-based; settings: in vivo; method in brief: as §3
Plasma [6] = experiment: Fraction unbound in rat plasma at 0.2 to 25 uM; type: ADME, cell-free; settings: in the assay text read “0.5 to 25 uM” for “0.2 to 25 uM”; method in brief: as §2
[7] = Volume of distribution at steady state in rat at 1 mg/kg, iv and 2 mg/kg, po; type: ADME, organism-based; settings: in vivo, read-out: Vdss; method in brief: as §3
[8] = target: T1, Bifunctional epoxide hydrolase 2; experiment: Inhibition of human sEH assessed as DHET production in presence of 10% human serum
[9] = Clearance in rat at 1 mg/kg, iv and 2 mg/kg, po; type: ADME, organism-based; settings: in vivo; method in brief: as §3

SMILES	IC50 [1] [nM]	IC50 [2] [nM]	also measured
c1ccc(-c2ccc(Nc3noc4ccccc34)cc2)cc1	170	740	
c1ccc2cc(Nc3noc4ccccc34)ccc2c1	1200		
FC(F)(F)c1ccc(Nc2noc3cnccc23)cc1	31		
FC(F)(F)Oc1cccc(Nc2noc3ccccc23)c1	160	160	
c1ccc(-c2cccc(Nc3noc4ccccc34)c2)cc1	960		
FC(F)(F)c1ccc(Nc2noc3cc(-c4cccc(C(F)(F)F)c4)ccc23)cc1	470	570	
c1ccc(CNc2nnc(-c3ccccc3)o2)cc1	> 10000		
FC(F)(F)c1ccc(Nc2noc3cc(-c4ccccc4C(F)(F)F)ccc23)cc1	8	70	
c1ccc(CNc2ccc(-c3ccccc3)cn2)cc1	> 10000		
FC(F)(F)Oc1ccc(Nc2noc3ccccc23)cc1	60	170	
FC(F)(F)c1ccc(Nc2nsc3ccccc23)cc1	2500		
c1ccc(Cc2nnc(Nc3ccccc3)o2)cc1	> 10000		
FC(F)(F)c1ccc(Nc2noc3cccnc23)cc1	1100		
FC(F)(F)c1ccc(Nc2noc3ccccc23)cc1	25	76	
FC(F)(F)c1ccc(Nc2noc3c(C(F)(F)F)nccc23)cc1	19	300	
c1ccc(CNc2cnc3ccccc3n2)cc1	> 10000		
c1ccc(CNc2nc3ccccc3s2)cc1	> 10000		
FC(F)(F)c1ccc(Nc2noc3cc(C(F)(F)F)ccc23)cc1	18		
FC(F)(F)c1ccc(Nc2noc3c(-c4ccccc4C(F)(F)F)cccc23)cc1	4	79	
FC(F)(F)c1ccc(Nc2noc3cc(-c4cccnc4)ccc23)cc1	23	20	
FC(F)(F)c1ccc(Nc2noc3ccc(C(F)(F)F)cc23)cc1	40	1500	
Fc1ccccc1-c1ccc2c(Nc3ccc(C(F)(F)F)cc3)noc2c1	91	55	
FC(F)(F)c1ccc(Nc2n[nH]c3ccccc23)cc1	> 10000		

SMILES	IC50 [1] [nM]	IC50 [2] [nM]	also measured
FC(F)(F)c1ccc(CNc2cc(-c3ccccc3)on2)cc1	4700		
FC(F)(F)c1ccc(Nc2noc3c(C(F)(F)F)cccc23)cc1	4	127	Fu (Plasma [3]): 0.7%; half-life [4]: 5.9 h; bioavailability [5]: 98%; Fu (Plasma [6]): 0.9%; Vd [7]: 7 L/kg; IC50 [8]: 1200 nM; clearance [9]: 30 mL/min/kg
FC(F)(F)c1ccc(Nc2noc3cc(-c4ccc5[nH]ccc5c4)ccc23)cc1	70	77	
FC(F)(F)c1nnc(Nc2ccccc2)o1	2000		
Cc1cccnc1-c1ccc2c(Nc3ccc(C(F)(F)F)cc3)noc2c1	70	290	
FC(F)(F)c1cccc(CNc2cc(-c3ccccc3)ncn2)c1	> 10000		
FC(F)(F)c1ccc(Nc2noc3c(-c4ccc5[nH]ccc5c4)cccc23)cc1	8	41	
c1ccc(CNc2nnc(Cc3ccccc3)o2)cc1	> 10000		
FC(F)(F)c1ccc(Nc2noc3c(-c4cccc(C(F)(F)F)c4)cccc23)cc1	10	130	
FC(F)(F)c1ccc(Nc2noc3c(C(F)(F)F)cccc23)cn1	74	3400	
FC(F)(F)c1ccc(Nc2cc(-c3ccccc3)on2)cc1	> 10000		
c1ccc(CNc2nc3ccccc3o2)cc1	> 10000		
FC(F)(F)c1ccc(Nc2noc3ncccc23)cc1	27		
FC(F)(F)c1ccc(Nc2noc3c(C(F)(F)F)cccc23)nc1	> 10000	> 10000	
FC(F)(F)c1ccccc1Nc1noc2ccccc12	960		
c1ccc2c(Nc3noc4ccccc34)cccc2c1	840	4600	
c1ccc(CNc2cnc(-c3ccccc3)cn2)cc1	> 10000		
FC(F)(F)c1ccc(Nc2noc3ccncc23)cc1	340		
FC(F)(F)c1ccc(Nc2noc3cc(-c4ccncc4)ccc23)cc1	58	19	
c1ccc(CNc2cc(-c3ccccc3)ccn2)cc1	> 10000		
FC(F)(F)Oc1ccccc1Nc1noc2ccccc12	5200		
FC(F)(F)c1ccc(Nc2noc3cc(-c4cccc5cnccc45)ccc23)cc1	19	30	
FC(F)(F)c1ccc(CNc2noc3ccccc23)cc1	1200		
